The record followed here is ChEMBL document CHEMBL3259616, “New Ianthelliformisamine derivatives as antibiotic enhancers against resistant Gram-negative bacteria” (J Med Chem, 2014).

As a reminder, the MIC is the lowest concentration that inhibits growth of the organism. What is called IC50 is the concentration that gives 50% inhibition.

Converted amounts (≈) assume the structure as drawn. Some results are limits rather than exact numbers.

In test [1] the test system is Klebsiella pneumoniae. Description: Antibacterial activity against Klebsiella pneumoniae KPC2 ST258 assessed as inhibition of visible growth after 18 hrs incubation by standard broth dilution method. The conditions noted are these: KPC2, 18 h. It is filed as functional. The method, boiled down:
(§1)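 Broth microdilution per CA-SFM: inoculum 10^5 CFU in 200 μL Mueller–Hinton broth with 2-fold serial dilutions of compound; MIC = lowest concentration with no visible growth after 18 h at 37 °C. Independently repeated at least three times. Strains kept at −80 °C in 15% glycerol and grown routinely in MH broth at 37 °C.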

In test [2] the test system is Pseudomonas aeruginosa PAO1. Description: Inhibition of multidrug resistance efflux pump in Pseudomonas aeruginosa PAO1 assessed as dose required to restore 2 ug/ml doxycycline-induced inhibition of visible growth after 18 hrs by standard broth dilution method. The method, boiled down: (§2)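 Broth microdilution in MH broth, inoculum 10^5 CFU in 200 μL, 2-fold serial dilutions of derivative with fixed antibiotic (2 μg/mL). Lowest derivative concentration giving complete inhibition of visible growth after 18 h at 37 °C recorded. Antibiotics dissolved in DMSO. Independently repeated at least three times.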
For orientation: Dilution methods test growth across graded concentrations, often in twofold steps.

Test [3] relates to Klebsiella pneumoniae. Description: Inhibition of multidrug resistance efflux pump in Klebsiella pneumoniae KPC2 ST258 assessed as dose required to restore 2 ug/ml doxycycline-induced inhibition of visible growth after 18 hrs by standard broth dilution method. The method, boiled down:
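Broth microdilution in Mueller-Hinton broth, CA-SFM recommendations. Inoculum 10^5 CFU in 200 μL containing 2-fold serial dilutions of derivative plus doxycycline at 2 μg/mL, 37 °C for 18 h. Antibiotics dissolved in DMSO, up to 5% v/v. Repeated independently at least three times.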

Test [4] deals with Klebsiella aerogenes. Description: Inhibition of multidrug resistance efflux pump in Enterobacter aerogenes EA289 assessed as dose required to restore 2 ug/ml doxycycline-induced inhibition of visible growth after 18 hrs by standard broth dilution method. The method, boiled down:
as §2

A further test concerns Pseudomonas aeruginosa. Description: Antibacterial activity against Pseudomonas aeruginosa PAO1 assessed as inhibition of visible growth after 18 hrs incubation by standard broth dilution method. It is filed as functional. The conditions noted are these: PAO1, 18 h. An outline of the steps:
as §1

The test system of another test is Staphylococcus aureus. Description: Antibacterial activity against Staphylococcus aureus DSM799 assessed as inhibition of visible growth after 18 hrs incubation by standard broth dilution method. Format: functional. The note with it: DSM799, 18 h. An outline of the steps: as §1
Test [5] concerns Klebsiella aerogenes. Description: Antibacterial activity against Enterobacter aerogenes EA289 assessed as inhibition of visible growth after 18 hrs incubation by standard broth dilution method. Format: functional. The note with it: EA289, 18 h. An outline of the steps:
as §1

Test [6] is described as follows: Cytotoxicity against human fibroblasts assessed as decrease in cell viability after 24 hrs by WST-1 assay. The conditions noted are these: Fibroblast. It is filed as cell-based. The method, boiled down:
(§3)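 CHO-K1 (McCoy's 5A) and human fibroblasts (DMEM), both with 10% bovine calf serum, 2 mM glutamine, penicillin/streptomycin, 37 °C, 5% CO2. Seeded, left overnight, then exposed to various compound concentrations in triplicate for 24 h at 37 °C. Washed three times in PBS, 30 min in PBS with 10% WST-1, A450. Viability as % of medium-only control; IC50 by nonlinear regression.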
A general note: Tetrazolium assays rely on reduction of a dye to a coloured formazan, in cell work by metabolically active cells.

Test [7] in a line: Cytotoxicity against CHOK1 cells assessed as decrease in cell viability after 24 hrs by WST-1 assay. It is filed as cell-based. The note with it: Cricetulus griseus, CHO-K1, 24 h. The method, boiled down:
as §3

Test [8] concerns Pseudomonas aeruginosa PAO1. Description: Inhibition of multidrug resistance efflux pump in Pseudomonas aeruginosa PAO1 assessed as dose required to restore 2 ug/ml chloramphenicol-induced inhibition of visible growth after 18 hrs by standard broth dilution method. An outline of the steps:
as §2

Test [9] has as its system Pseudomonas aeruginosa PAO1. Description: Inhibition of multidrug resistance efflux pump in Pseudomonas aeruginosa PAO1 assessed as dose required to restore 2 ug/ml cefepime-induced inhibition of visible growth after 18 hrs by standard broth dilution method. An outline of the steps:
as §2

On to `COc1c(Br)cc(/C=C/C(=O)NCCN)cc1Br`, for which the MIC with Klebsiella pneumoniae [1], with Pseudomonas aeruginosa, in the test on Staphylococcus aureus and with Klebsiella aerogenes [5] was over 200 µM throughout. Further, the Activity in [2] is over 100 µM; in the test on Klebsiella pneumoniae [3], 50 µM; in the test on Klebsiella aerogenes [4], over 100 µM. Further, in [2], the inhibition result is “Dose-dependent effect”.
For the molecule `COc1c(Br)cc(/C=C/C(=O)NCCCN2CCOCC2)cc1Br`, the minimal inhibitory concentration (MIC) in the test on Klebsiella pneumoniae [1], in the test on Pseudomonas aeruginosa, with Staphylococcus aureus and in the test on Klebsiella aerogenes [5] was over 200 µM throughout. In addition, the Activity (in test [2]; in the test on Klebsiella pneumoniae [3]; in the test on Klebsiella aerogenes [4]) was over 100 µM in each case. Besides, in test [2], the inhibition entry is “Dose-dependent effect”.
Consider `COc1c(Br)cc(/C=C/C(=O)NCCCN2CCCC2)cc1Br`, for which the minimum inhibitory concentration (MIC) with Klebsiella pneumoniae [1], in the test with Pseudomonas aeruginosa, in the test with Staphylococcus aureus and in the test on Klebsiella aerogenes [5] was over 200 µM each time. In addition, the Activity in [2] is 25 µM; in the test with Klebsiella pneumoniae [3], over 100 µM; in the test on Klebsiella aerogenes [4], over 100 µM. For the same molecule, the inhibition result in [2] was “Dose-dependent effect”.
`O=C(N[C@H](CO)[C@H](O)c1ccc([N+](=O)[O-])cc1)C(Cl)Cl` [CHLORAMPHENICOL]: the MIC in the test on Pseudomonas aeruginosa and with Klebsiella aerogenes [5] was over 200 µM each time.
For `COc1c(Br)cc(/C=C/C(=O)NCCCN)cc1Br`, the MIC was over 200 µM in the test on Klebsiella pneumoniae [1], 100 µM (≈ 39.2 µg/mL) in the test on Pseudomonas aeruginosa, over 200 µM with Staphylococcus aureus and over 200 µM with Klebsiella aerogenes [5]. For the same molecule, the Activity in test [2] is 100 µM; in the test on Klebsiella pneumoniae [3] it was 100 µM; in the test with Klebsiella aerogenes [4] it was over 100 µM. In addition, in [2], the inhibition result is “Dose-dependent effect”.
As to `COc1c(Br)cc(/C=C/C(=O)NCCNCCNCCN)cc1Br`, the MIC with Klebsiella pneumoniae [1], in the test with Pseudomonas aeruginosa, with Staphylococcus aureus and in the test with Klebsiella aerogenes [5] was over 200 µM throughout. The Activity (in test [2]; in the test with Klebsiella pneumoniae [3]; with Klebsiella aerogenes [4]) was over 100 µM throughout. In addition, in [2], the inhibition entry was “Dose-dependent effect”.
In the case of `COc1c(Br)cc(/C=C/C(=O)NCCCNCCCCNCCCN)cc1Br` [IANTHELLIFORMISAMINE A], the MIC was over 200 µM in the test on Klebsiella pneumoniae [1], 200 µM (≈ 104 µg/mL) in the test with Pseudomonas aeruginosa, 200 µM (≈ 104 µg/mL) in the test with Staphylococcus aureus and over 200 µM in the test with Klebsiella aerogenes [5]. Besides, the Activity is 12.5 µM in [2], over 100 µM with Klebsiella pneumoniae [3] and over 100 µM in the test with Klebsiella aerogenes [4]. Moreover, the inhibition result in test [2] was “Dose-dependent effect”.
Turning to `COc1c(Br)cc(/C=C/C(=O)NCCCCN)cc1Br`, the MIC in the test on Klebsiella pneumoniae [1], with Pseudomonas aeruginosa, in the test with Staphylococcus aureus and with Klebsiella aerogenes [5] was over 200 µM in each case. Also, the Activity (in [2]; with Klebsiella pneumoniae [3]; in the test with Klebsiella aerogenes [4]) was over 100 µM each time. For the same molecule, the inhibition result in test [2] is “Dose-dependent effect”.
Consider `COc1c(Br)cc(/C=C/C(=O)NCCCN(C)CCCN)cc1Br`, for which the MIC is over 200 µM in the test with Klebsiella pneumoniae [1], 200 µM (≈ 92.6 µg/mL) in the test on Pseudomonas aeruginosa, over 200 µM in the test with Staphylococcus aureus and over 200 µM in the test with Klebsiella aerogenes [5]. In addition, the concentration for half-maximal inhibition (IC50) came to 24 µM in test [6] and 174 µM in test [7].
For `COc1c(Br)cc(/C=C/C(=O)NCCCCCN)cc1Br`, the MIC with Klebsiella pneumoniae [1], with Pseudomonas aeruginosa, in the test on Staphylococcus aureus and with Klebsiella aerogenes [5] was over 200 µM in each case. Also, the Activity in test [2] is over 100 µM; in the test on Klebsiella pneumoniae [3], 6.25 µM; in the test on Klebsiella aerogenes [4], over 100 µM. Also, in test [2], the inhibition result was “Dose-dependent effect”.
`COc1c(Br)cc(/C=C/C(=O)NCCCOCCCCOCCCN)cc1Br`: the minimum inhibitory concentration (MIC) with Klebsiella pneumoniae [1], in the test with Pseudomonas aeruginosa, in the test on Staphylococcus aureus and in the test on Klebsiella aerogenes [5] was over 200 µM in each case. The Activity (in test [2]; with Klebsiella pneumoniae [3]; in the test on Klebsiella aerogenes [4]) was over 100 µM throughout. Moreover, the inhibition entry in test [2] was “Dose-dependent effect”.
Take `COc1c(Br)cc(/C=C/C(=O)NCCCNCCCCN)cc1Br.Cl.Cl`: the minimum inhibitory concentration (MIC) is over 200 µM in the test on Klebsiella pneumoniae [1], over 200 µM in the test with Pseudomonas aeruginosa, over 200 µM in the test on Staphylococcus aureus and 100 µM with Klebsiella aerogenes [5]. Also, the Activity in [2] worked out at 12.5 µM; with Klebsiella pneumoniae [3] it was 3.12 µM; with Klebsiella aerogenes [4] it was 25 µM; in test [8], 200 µM; in [9], 0.8 µM. Moreover, the inhibition entry in [2] was “Dose-dependent effect”. Moreover, the IC50 in test [6] was found to be 129 µM; in [7], 1660 µM.
Take `COc1c(Br)cc(/C=C/C(=O)NCCCNCCCNCCCNC(=O)/C=C/c2cc(Br)c(OC)c(Br)c2)cc1Br`: the MIC was 12.5 µM (≈ 10.3 µg/mL) in the test on Klebsiella pneumoniae [1], 25 µM (≈ 20.6 µg/mL) with Pseudomonas aeruginosa, 12.5 µM (≈ 10.3 µg/mL) in the test on Staphylococcus aureus and 100 µM (≈ 82.4 µg/mL) in the test with Klebsiella aerogenes [5]. The Activity in test [2] was determined as 3.12 µM; with Klebsiella pneumoniae [3], 12.5 µM; with Klebsiella aerogenes [4] it was 12.5 µM; in test [8] it was 12.5 µM; in test [9], 1.6 µM. In [2], the inhibition result is “Dose-dependent effect”. Moreover, the 50% inhibitory concentration (IC50) was found to be 237 µM in test [6] and 663 µM in [7].
With `COc1c(Br)cc(/C=C/C(=O)NCCNCCNCCNCCN)cc1Br`, the MIC with Klebsiella pneumoniae [1] was over 200 µM; in the test on Pseudomonas aeruginosa it was 100 µM (≈ 50.7 µg/mL); in the test on Staphylococcus aureus, 50 µM (≈ 25.4 µg/mL); in the test with Klebsiella aerogenes [5] it was 200 µM (≈ 101 µg/mL). For the same molecule, the Activity in [2] was found to be 6.25 µM; in the test on Klebsiella pneumoniae [3], 3.12 µM; in the test on Klebsiella aerogenes [4], 12.5 µM; in test [8], 100 µM; in test [9], 6.25 µM. Besides, the inhibition result in test [2] was “Dose-dependent effect”. Also, the 50% inhibitory concentration (IC50) in test [6] is 237 µM; in test [7], 573 µM.
In the case of `C[C@H]1c2cccc(O)c2C(=O)C2=C(O)[C@]3(O)C(=O)C(C(N)=O)=C(O)[C@@H](N(C)C)[C@@H]3[C@@H](O)[C@@H]21` [DOXYCYCLINE], the MIC in the test with Pseudomonas aeruginosa is 112 µM (≈ 49.8 µg/mL); with Staphylococcus aureus it was under 3 µM; in the test with Klebsiella aerogenes [5], 56 µM (≈ 24.9 µg/mL).
Take `COc1c(Br)cc(/C=C/C(=O)NCCCCNCCCN)cc1Br.Cl.Cl`: the MIC is over 200 µM in the test on Klebsiella pneumoniae [1], 200 µM with Pseudomonas aeruginosa, 200 µM in the test with Staphylococcus aureus and over 200 µM in the test with Klebsiella aerogenes [5]. Besides, the Activity in test [2] was determined as 3.12 µM; in the test on Klebsiella pneumoniae [3], 3.12 µM; with Klebsiella aerogenes [4] it was 6.25 µM; in test [8], 100 µM; in test [9] it was 3.12 µM. Besides, the inhibition entry in [2] was “Dose-dependent effect”. Further, the IC50 in [6] stood at 33 µM; in test [7] it was 108 µM.
As to `COc1c(Br)cc(/C=C/C(=O)NCCCN2CCN(CCCN)CC2)cc1Br`, the MIC in the test on Klebsiella pneumoniae [1] was over 200 µM; with Pseudomonas aeruginosa, over 200 µM; in the test with Staphylococcus aureus, 6.25 µM (≈ 3.24 µg/mL); with Klebsiella aerogenes [5], over 200 µM. The Activity in the test with Klebsiella pneumoniae [3] and with Klebsiella aerogenes [4] was over 100 µM throughout.
Turning to `CO/N=C(\C(=O)N[C@@H]1C(=O)N2C(C(=O)[O-])=C(C[N+]3(C)CCCC3)CS[C@H]12)c1csc(N)n1` [CEFEPIME], the minimum inhibitory concentration (MIC) in the test on Pseudomonas aeruginosa worked out at 26 µM (≈ 12.5 µg/mL); in the test with Klebsiella aerogenes [5] it was 52 µM (≈ 25 µg/mL).
